Results reported in ChEMBL document CHEMBL4513216, “Probing the Open Global Health Chemical Diversity Library for Multistage-Active Starting Points for Next-Generation Antimalarials” (ACS Infect Dis, 2020).

Assay: Toxicity liver stage against HepG2, at 10uM
Type: cell-based
Parameters: test concentration 10 uM, cell line HepG2-A16-CD81EGFP
Conditions: human, HepG2-A16-CD81EGFP cells; read-out: INHIBITION
In short: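 Uninfected HepG2-A16-CD81EGFP cells, 3 × 10^3 per well, 1536-well, plated on prespotted compound at 10 μM final, parasite-free screening media added to match infected plates; puromycin 10 μM positive, DMSO 0.5% negative; run in parallel with 48 h PbLuc assay at 37 °C, 5% CO2; viability by CellTiter-Glo luminescence, normalized to controls.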

Row | SMILES | cytotoxicity at 10 µM [%]
1 | Fc1ccc(OCCNC2CCN(Cc3ccccn3)CC2)c(F)c1 | -3.26
2 | COc1cccc(CCC(=O)Nc2c(C)nn(C)c2C)c1OC | 1.98
3 | COc1ccc(C[C@H]2CN(C(=O)c3ccn(C)n3)CC[C@H]2OC)cc1 | 5.12
4 | O=C(C1CCOC1)N1C[C@H]2CN(Cc3ccccn3)C[C@H]2C1 (stereo not given in full) | 1.03
5 | COCCNC(=O)Cn1ccc2cccc(OC)c21 | -45.8
6 | CCn1nc(C)c(CNC(=O)c2nnc3ccccc3n2)c1C | 5.81
7 | COc1cnc(CN2CC(=O)N(c3ccc(C)cc3)CC2C)cc1O (stereo not given) | 4.01
8 | CC(=O)Nc1nc(C(=O)NC(C)c2ccc(C#N)cc2)cs1 (stereo not given) | -10.5
9 | Cc1n[nH]c(C)c1C1COCCN1C(=O)c1cc(Cl)c[nH]1 (stereo not given) | -4.12
10 | CCc1c(C(=O)N2CC[C@H](N3CCOCC3)[C@H](CCCO)C2)csc1C | -141
11 | COC(=O)CSCc1nc(-c2ccc(Cl)cc2)no1 | 3.77
12 | Cc1nc(CN2CCCC(N(C)Cc3cnc(C)s3)C2)no1 (stereo not given) | 2.76
13 | CCc1nc(C)c(C2CC(=O)Nc3c2c(-c2cccnc2)nn3C)[nH]1 (stereo not given) | -8.13
14 | CCN1CC2(CC1=O)CN(C(=O)COC)CCN(S(C)(=O)=O)C2 (stereo not given) | 0.165
15 | CC(C)(C)c1cc(C[C@H]2CNCC[C@H]2CC(=O)Nc2ccccc2)no1 | -2.4
16 | Cc1cc(C)cc(OCCN(C)C2CCOC2=O)c1 (stereo not given) | -143
17 | Cc1nc(CN2CCO[C@H]3CN(C(=O)c4cscn4)C[C@H]32)cs1 | -128
18 | O=C1[C@H]2CN(Cc3ccoc3)C[C@H]2CN1Cc1ccncc1 | -14.1
19 | COC(=O)C(NC(=O)c1cc(F)cc(F)c1)c1cccnc1 (stereo not given) | -39.1
20 | CCSc1ccccc1C(=O)N1CC2(COC(C)(C)OC2)C1 | -3.45
21 | COc1ccccc1C1CNC(=O)c2nc(-c3cnn(C)c3)[nH]c2C1 (stereo not given) | -5.33
22 | Cc1cnc(N2Cc3cnn(Cc4ccc(F)cc4)c3C2)nc1N(C)C | 6.02
23 | Cc1cc(CN2CCN(c3ccc4nncn4n3)C(C)C2)no1 (stereo not given) | -4.66

Row | SMILES | cytotoxicity at 10 µM [%]
24 | COc1cccc2cc(CNC(=O)N3CCC(C(N)=O)CC3)oc12 | -6.13
25 | CS(=O)(=O)c1nccn1Cc1ccncc1 | 14.5
26 | CCc1nc(Nc2cccc(C(=O)NC)c2)c2c(n1)c(C)nn2CC | 1.41
27 | Cc1cc(Oc2ccccc2)nc(C2CCN(CCO)CC2)n1 | -1.99
28 | COc1ccc2nc(C)c(C(=O)NCCN3CCS(=O)(=O)CC3)cc2c1 | -15.2
29 | Cc1cnc(N2CCCn3c(nnc3Cn3cccn3)C2)nc1 | 6.19
30 | Cc1nc(-c2ccsc2)sc1C(=O)N1CCn2c(C)nnc2C1 | -3.29
31 | CN(C)[C@@H]1CN(C(=O)Cc2ccccc2)[C@@H]2CCCO[C@H]12 | 3.31
32 | OCCN1CCC(F)(F)C2(CCN(c3cccnc3)C2)C1 (stereo not given) | -94.7
33 | COCCCN1CCCC(c2nccn2CC2CCC2)C1 (stereo not given) | -3.94
34 | Cn1ccc(NCc2cc3cc(F)ccc3o2)n1 | -12.4
35 | Cc1cc(C(=O)N2CCCC(c3nncn3C)C2)no1 (stereo not given) | 0.541
36 | Cc1cc2n(n1)CC(CNC1CCN(C(=O)C3CC3)CC1)CN2 (stereo not given) | 5.17
37 | COc1c(Br)cccc1CCNC(=O)c1ccon1 | -2.88
38 | CN1C(=O)Cc2cc(-c3csc(CCN4CCOC4=O)n3)ccc21 | -11.5
39 | COCC(=O)N1CCC2(C1)c1ccccc1S(=O)(=O)N2CC1CC1 (stereo not given) | 4.39
40 | Cc1ccc2cc(CN(C)Cc3ncc[nH]3)c(=O)[nH]c2c1 | 1.75
41 | Cn1cc(C(=O)NC2CCN(C(=O)NCC3CCSCC3)CC2)cn1 | 4.02
42 | COCc1ccccc1CNc1cc(N2CCCC2CO)ncn1 (stereo not given) | -1.81
43 | O=C(CO)N1CCCn2nnc(Cn3cccn3)c2C1 | 6.59
44 | Cc1ncoc1C(=O)N1CCOC(CCCC(C)C)C1 (stereo not given) | 8.29
45 | O=c1cc(-c2cc(O)cc(CCC3CCCCN3)c2)cc[nH]1 (stereo not given) | 0.749
